{"source": "ChEMBL document CHEMBL4513216", "about": "“Probing the Open Global Health Chemical Diversity Library for Multistage-Active Starting Points for Next-Generation Antimalarials” (ACS Infect Dis, 2020)", "assay": "Toxicity liver stage against HepG2, at 10uM", "type": "cell-based", "set-up": "test concentration 10 uM, cell line HepG2-A16-CD81EGFP", "conditions": "human, HepG2-A16-CD81EGFP cells; read-out: INHIBITION", "how_it_was_run": "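Uninfected HepG2-A16-CD81EGFP cells, 3 × 10^3 per well, 1536-well, plated on prespotted compound at 10 μM final, parasite-free screening media added to match infected plates; puromycin 10 μM positive, DMSO 0.5% negative; run in parallel with 48 h PbLuc assay at 37 °C, 5% CO2; viability by CellTiter-Glo luminescence, normalized to controls.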"}
{"smiles": "CCCS(=O)(=O)N1CCC2(CCCC(=O)N2C)CC1", "values": [{"measurement": "cytotoxicity at 10 µM", "result": 3.29, "unit": "%"}]}
{"smiles": "CN(Cc1ccco1)C1CCC12CCN(C(=O)c1ccncc1)CC2", "note": "(stereo not given)", "values": [{"measurement": "cytotoxicity at 10 µM", "result": 2.82, "unit": "%"}]}
{"smiles": "CC(=O)N1CCC2(CCN(S(=O)(=O)c3ccccc3)CC2)C1", "values": [{"measurement": "cytotoxicity at 10 µM", "result": -2.83, "unit": "%"}]}
{"smiles": "Cc1nc(COCC2CNCc3nccn3C2)cs1", "note": "(stereo not given)", "values": [{"measurement": "cytotoxicity at 10 µM", "result": 1.79, "unit": "%"}]}
{"smiles": "Cc1oc2c(c1C(=O)N1CC[C@H](O)[C@]3(CCCO3)C1)CCCC2", "values": [{"measurement": "cytotoxicity at 10 µM", "result": 2.75, "unit": "%"}]}
{"smiles": "COc1ccc(C(=O)N2CCOCC2c2[nH]ncc2C)cc1F", "note": "(stereo not given)", "values": [{"measurement": "cytotoxicity at 10 µM", "result": 2.21, "unit": "%"}]}
{"smiles": "O=C(c1ccccn1)N1CCCC(c2ncncc2-c2ccncc2)C1", "note": "(stereo not given)", "values": [{"measurement": "cytotoxicity at 10 µM", "result": -0.0141, "unit": "%"}]}
{"smiles": "Cn1ccc2ccnc(CC3CN(C(=O)c4cscn4)C3)c21", "values": [{"measurement": "cytotoxicity at 10 µM", "result": -28.6, "unit": "%"}]}
{"smiles": "Cc1ccnc(C2CCCN2C(=O)c2cnccn2)n1", "note": "(stereo not given)", "values": [{"measurement": "cytotoxicity at 10 µM", "result": -14.1, "unit": "%"}]}
{"smiles": "O=C(c1cc[nH]n1)N1CCc2c(nc(N3CCCCC3)[nH]c2=O)C1", "values": [{"measurement": "cytotoxicity at 10 µM", "result": 15.5, "unit": "%"}]}
{"smiles": "CN1CCCC(c2cccc(CCC(=O)NCc3ccccn3)n2)C1", "note": "(stereo not given)", "values": [{"measurement": "cytotoxicity at 10 µM", "result": -14, "unit": "%"}]}
{"smiles": "COC(=O)C1(NCc2nc(C)c(C)o2)CCC(C)CC1", "note": "(stereo not given)", "values": [{"measurement": "cytotoxicity at 10 µM", "result": -5.54, "unit": "%"}]}
{"smiles": "Cc1cc(C(=O)NC2CCN(c3nnc(C)c(C)c3C#N)CC2)no1", "values": [{"measurement": "cytotoxicity at 10 µM", "result": -2.12, "unit": "%"}]}
{"smiles": "O=C(NCc1ccc(N2CC=CC2)cc1)Nc1nnc(C2CC2)s1", "values": [{"measurement": "cytotoxicity at 10 µM", "result": 7.25, "unit": "%"}]}
{"smiles": "Cc1ccc(OCC(=O)NCC(F)(F)F)nc1", "values": [{"measurement": "cytotoxicity at 10 µM", "result": 0.84, "unit": "%"}]}
{"smiles": "CCc1nccn1C1CCCN(C(=O)c2cc(C3CC3)on2)C1", "note": "(stereo not given)", "values": [{"measurement": "cytotoxicity at 10 µM", "result": -6.96, "unit": "%"}]}
{"smiles": "CC(C)c1nnc2n1CC(CNCc1nnc(C(C)(C)C)o1)CC2", "note": "(stereo not given)", "values": [{"measurement": "cytotoxicity at 10 µM", "result": -21.6, "unit": "%"}]}
{"smiles": "CCC(C)(C)NC(=O)CSCc1ccc(S(=O)(=O)N(C)C)o1", "values": [{"measurement": "cytotoxicity at 10 µM", "result": 5.94, "unit": "%"}]}
{"smiles": "Cc1ccc2c(c1)OCCCC2NCc1nccn1Cc1ccccc1", "note": "(stereo not given)", "values": [{"measurement": "cytotoxicity at 10 µM", "result": -9.4, "unit": "%"}]}
{"smiles": "COc1ccc(C(NCc2cccc(O)c2)C2CC2)cc1", "note": "(stereo not given)", "values": [{"measurement": "cytotoxicity at 10 µM", "result": 4.99, "unit": "%"}]}
{"smiles": "Cc1nc(O)cc(CCNC(=O)CN2CCCCCC2)n1", "values": [{"measurement": "cytotoxicity at 10 µM", "result": 0.458, "unit": "%"}]}
{"smiles": "Cc1cnc(C)c(N2CCC(C(=O)O)(n3ccc(C(C)(C)C)n3)CC2)n1", "values": [{"measurement": "cytotoxicity at 10 µM", "result": 20.4, "unit": "%"}]}
{"smiles": "COC(=O)Nc1ccc(CNc2cncc(-n3cccn3)n2)cc1", "values": [{"measurement": "cytotoxicity at 10 µM", "result": -5.78, "unit": "%"}]}
{"smiles": "CCc1c(C(=O)N2CCNC(=O)C2)cnn1C(C)(C)C", "values": [{"measurement": "cytotoxicity at 10 µM", "result": -20.3, "unit": "%"}]}
{"smiles": "CC(O)CNCc1c(C(C)C)nn(C)c1N1CCOCC1", "note": "(stereo not given)", "values": [{"measurement": "cytotoxicity at 10 µM", "result": -3.48, "unit": "%"}]}
{"smiles": "CC(Nc1cccc(CN2CCOC2=O)c1)C(=O)NC(=O)NC(C)(C)C", "note": "(stereo not given)", "values": [{"measurement": "cytotoxicity at 10 µM", "result": -10.9, "unit": "%"}]}
{"smiles": "CC(C)(C)c1cc(NC(=O)CN2CCC(N3CCNC3=O)CC2)on1", "values": [{"measurement": "cytotoxicity at 10 µM", "result": -2.05, "unit": "%"}]}
{"smiles": "Cc1cnn(CC2CCCN2C(=O)c2ccc(Cl)cc2F)c1", "note": "(stereo not given)", "values": [{"measurement": "cytotoxicity at 10 µM", "result": -19, "unit": "%"}]}
{"smiles": "CCn1ccnc1CN1CCCN(C(=O)Cc2ccc(C)cc2)CC1", "values": [{"measurement": "cytotoxicity at 10 µM", "result": -7.29, "unit": "%"}]}
{"smiles": "CCN(Cc1cccc(F)c1)Cc1nc2c(cnn2C)c(=O)[nH]1", "values": [{"measurement": "cytotoxicity at 10 µM", "result": 3.71, "unit": "%"}]}
{"smiles": "CCn1cnnc1C1CCN(C(=O)c2ccccc2OC)CC1", "values": [{"measurement": "cytotoxicity at 10 µM", "result": -8.62, "unit": "%"}]}
{"smiles": "Cn1ccnc1CN1CCCN(C(=O)c2ccc3c(c2)COC3)CC1", "values": [{"measurement": "cytotoxicity at 10 µM", "result": -10.9, "unit": "%"}]}
{"smiles": "Cn1cc(C(=O)NC2CCN(Cc3ccn(C)c(=O)c3)CC2)cn1", "values": [{"measurement": "cytotoxicity at 10 µM", "result": -16.7, "unit": "%"}]}
{"smiles": "CNc1nc(CNC(=O)Nc2cccc(F)c2C)cs1", "values": [{"measurement": "cytotoxicity at 10 µM", "result": -5.43, "unit": "%"}]}
{"smiles": "Cc1cccc(-c2nc(CN3CCc4cnc(C)nc4C3)no2)c1", "values": [{"measurement": "cytotoxicity at 10 µM", "result": -8.42, "unit": "%"}]}
{"smiles": "O=C1CC2(CCCNC2)C(=O)N1Cc1ccc(Cl)cc1", "note": "(stereo not given)", "values": [{"measurement": "cytotoxicity at 10 µM", "result": -1.57, "unit": "%"}]}
{"smiles": "CC(C)C(=O)N1CC[C@H]2N(C)CC[C@@]2(C(=O)N2CCCC2)CC1", "values": [{"measurement": "cytotoxicity at 10 µM", "result": 5.5, "unit": "%"}]}
{"smiles": "CC(=O)N1CC[C@H]2OCC[C@@]2(C(=O)NCCc2ccccn2)C1", "values": [{"measurement": "cytotoxicity at 10 µM", "result": 6, "unit": "%"}]}
{"smiles": "C[C@H]1CN(CC2CCOCC2)C[C@@]12CCN(Cc1cccnc1)C2=O", "values": [{"measurement": "cytotoxicity at 10 µM", "result": 1.73, "unit": "%"}]}
{"smiles": "c1ccc(CN2CCc3c(COCc4ccncc4)cncc3C2)nc1", "values": [{"measurement": "cytotoxicity at 10 µM", "result": 6.53, "unit": "%"}]}
{"smiles": "O=C1[C@@H]2CN(C3CCOCC3)C[C@H]2CCN1CC1CC1", "values": [{"measurement": "cytotoxicity at 10 µM", "result": 4.17, "unit": "%"}]}
{"smiles": "O=C1[C@H]2CN(Cc3ccc(F)cc3)C[C@H]2CN1CCN1CCCC1", "values": [{"measurement": "cytotoxicity at 10 µM", "result": -13.2, "unit": "%"}]}
{"smiles": "Cn1nc(Cn2ccnc2)c2c1CN(c1ncccn1)C2", "values": [{"measurement": "cytotoxicity at 10 µM", "result": 5.3, "unit": "%"}]}
{"smiles": "Cc1ccc2c(n1)N(C)CCN(Cc1ccco1)C2", "values": [{"measurement": "cytotoxicity at 10 µM", "result": -4.97, "unit": "%"}]}
{"smiles": "CC(C)(C)CC(=O)N1C[C@@H]2C[C@@H]1CN2", "values": [{"measurement": "cytotoxicity at 10 µM", "result": 6.59, "unit": "%"}]}
